# Bioassay records: PubChem BioAssay, several laboratories
# MEKK2wt PB1 HTS = raises or lowers MEK5 binding to wildtype human MEKK2 PB1 domain; 290,000 tested, 1.1% active; AID 1531; Q9Y2U5; bead flow cytometry, Alexa488-MEK5 binding to MEKK2 WT; actives lie on both sides; binding response (% of control), % at 10 µM; in the data active = binding response below about 67% or above about 130%
# MEKK3 PB1 HTS = raises or lowers MEK5 binding to the human MEKK3 PB1 domain; Q99759; bead-based flow cytometry, Alexa488-MEK5 binding to MEKK3; actives lie on both sides; 0 = blocked by unlabeled MEK5, 100 = vehicle; binding response (% of control), % at 10 µM; 290,000 tested, 1.4% active;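 active = binding response more than 3 SD above or below the average of its plate-row segment, actives on both sides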;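 note: Alexa488 bead fluorescence after subtracting the streptavidin-only scavenger bead signal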
# WT yeast gro inh = growth inhibition of WT yeast, mitochondrial fusion screen. 190,000 tested, 2.1% active. inhibition, % at 10 µM. AID 1362. mitochondrial fusion phenotypic screen, WT strain; in the data active = inhibition above about 58%; tested in S. cerevisiae
# MEKK2 mut-MEK5 = signal of MEK5 binding to mutant human MEKK2 PB1 domain. bead flow cytometry, Alexa488-MEK5 binding to MEKK2 mutant. percent response, % at 10 µM. 290,000 tested, 0.35% active. AID 1530; in the data active = percent response above about 24%, passing the limit was not always enough
# ABCB1 inh = blocks JC-1 efflux by human ABCB1 transporter | CCRF-Adr cells, flow cytometry | inhibition, % at 6.6 µM | 190,000 tested, 0.067% active; in the data active = inhibition above about 40%;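 note: higher value means more JC-1 retained so stronger ABCB1 efflux block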
# ABCG2 inh = blocks JC-1 efflux by human ABCG2 transporter; Q9UNQ0; IgMXP3 cells, flow cytometry; inhibition, % at 6.6 µM; 190,000 tested, 0.1% active; AID 1325;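 active = inhibition above 80%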
#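 Test system: IgMXP3 cells (ABCG2) mixed with DDAO far-red-labelled CCRF-Adr cells (ABCB1). Reagent: JC-1 transporter substrate. Compound dosing: single test compound dose, 6.6 µM final. Times: 10 min compound exposure, 25 °C. Detection: flow cytometry of retained JC-1 fluorescence. Read-out basis: efflux inhibition in percent versus controls. Controls: nicardipine and DMSO wells.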
# Hits are given with their value; n = inactive; x = not tested or not shown. Hits are enriched below; roughly 3.5% of the tested compounds scored in any of these assays.
SMILES,MEKK2wt PB1 HTS,MEKK3 PB1 HTS,WT yeast gro inh,MEKK2 mut-MEK5,ABCB1 inh,ABCG2 inh
O=C(CCCN1C(=O)c2ccccc2C1=O)N1CCc2ccccc2C1,n,n,n,n,n,n
Cc1nnc(N2C(=O)C(=O)/C(=C(\O)c3ccc4c(c3)CC(C)O4)C2c2ccccc2)s1 (configuration not stated),n,n,x,n,x,x
Cc1nc(=O)c(-c2ccccc2)c(C)n1CCCO,x,x,n,x,n,n
Cc1ccc(NC(=O)C2CCCN(S(=O)(=O)c3ccc4[nH]c(=O)ccc4c3)C2)c(C)c1 (configuration not stated),n,n,x,n,x,x
COc1ccc(C2CC2/C(C)=N/OC(=O)C2CC2)cc1 (configuration not stated),n,n,n,n,n,n
CCOC(=O)C1CCC(CN(Cc2ccccc2)S(=O)(=O)c2ccc([N+](=O)[O-])cc2)CC1 (configuration not stated),n,n,71,n,n,n
CC(Sc1ccc(Cl)cc1)C(=O)Nc1ccccc1-c1ccccc1 (configuration not stated),n,n,75,n,n,n
COc1ccc(N2CCN(C(=O)CCc3nnc4ccc(N5CCOCC5)nn34)CC2)cc1,n,n,x,n,x,x
O=C(Nc1ccccc1Sc1ccccc1)c1ccc(F)cc1,n,n,78,n,n,n
Cc1cc(C)c(-c2noc(C(=O)OC(C)(C)C)c2C(=O)OC(C)(C)C)c(C)c1,n,n,66,n,n,n
Cc1ccccc1S(=O)(=O)c1c(C)cc(C)n(CC(C)C)c1=O,n,n,67.8,n,n,n
COC(=O)c1ccc(/C=C(\C#N)c2nc3ccccc3s2)cc1,n,n,84,n,n,n
O=C(O)[C@H](Cc1ccccc1)NC(=O)N1CCN(c2ccc(F)cc2)CC1,n,n,x,n,x,x
Cc1cccc(C)c1NC(=O)COC(=O)c1ccc(N2CCCC2)c([N+](=O)[O-])c1,n,n,n,n,n,n
CCN1/C(=C/c2cc[n+](C)cc2)C=Cc2cc(C)ccc21,n,n,70.3,n,n,n
CCC1(c2ccccc2)NC(=S)N(c2ccc(C)c(C)c2)N1 (configuration not stated),n,n,68.6,n,n,n
O=C(Nc1nnc(C2CC2)s1)c1cc(S(=O)(=O)N2CCCCC2)ccc1N1CCOCC1,n,n,x,n,x,x
CC(=O)Nc1ccnn1C1CCN(C(=O)c2cccc(C)c2C)CC1,n,n,x,n,x,x
CC1=NN(C(N)=S)C(=O)C1N=Nc1ccccc1C (configuration not stated),n,n,65,n,n,n
NNC(=O)c1ccc(Cn2cc(Cl)cn2)cc1,n,n,n,n,n,n
O=S(=O)(c1ccccc1)N1N=C(c2ccccc2)CC1c1ccco1 (configuration not stated),n,n,x,n,x,x
CCOc1ccc(NC(=O)COc2nsnc2N2CCCCC2)cc1,n,n,n,n,n,n
CC1(CCc2ccccc2)NC(=S)N(c2ccc(Cl)cc2)N1 (configuration not stated),n,n,58.9,n,x,n
Cc1cc(N2CCN(C)CC2)nc2ccc(NC(=S)N3CCN(c4ccc(Cl)cc4)CC3)cc12,n,n,97.4,n,n,n
O=C(COc1ccc2c(c1)CCC2)NCc1ccc(Cl)cc1,n,n,n,n,n,n
SMILES,MEKK2wt PB1 HTS,MEKK3 PB1 HTS,WT yeast gro inh,MEKK2 mut-MEK5,ABCB1 inh,ABCG2 inh
CCN(CC)C(=S)NC(=O)Cc1ccccc1,n,n,n,n,n,n
CCCN(CCC)C(=O)CC(c1ccccc1)c1ccco1 (configuration not stated),n,n,x,n,x,x
CCOC(=O)Nc1nc(-c2ccccc2)c(C(=O)c2ccc(Cl)cc2)s1,n,n,59,n,n,n
CCOC(=O)c1c(C)oc2ccc(OC(=O)c3cccs3)cc12,n,n,68,n,n,n
Oc1nc(Nc2ccc(F)cc2)sc1/C=C1\C=Nc2ccccc21,n,n,x,n,x,x
CC1=NN(C(N)=S)C(=O)C1N=Nc1ccc(C)cc1C (configuration not stated),x,x,70,x,n,n
CCC(C)c1ccccc1NC(=O)COC(=O)c1ccc2[nH]c3c(c2c1)CCCC3 (configuration not stated),n,n,62.2,n,n,n
COCCNC(=O)C(c1cccs1)N(C(=O)Cn1nnc2ccccc21)c1ccc(OC)cc1 (configuration not stated),n,n,n,n,n,n
Cc1cc(C)cc(NC(=O)CSc2ccc(-c3ccco3)nn2)c1,n,n,n,n,n,n
CCN(CCCNC(=O)CCn1c(=O)[nH]c2ccccc2c1=O)c1cccc(C)c1,n,n,n,n,n,n
O=C(O)CC1(O)C(=O)N(Cc2ccccc2)c2ccccc21 (configuration not stated),n,n,n,n,n,n
